Most compounds without a hit are left out; they make up all but 2.3% or so of the library.
Scp-1 inhibitor – Scp-1 phosphatase inhibitors, primary screen, biochemical, colorimetric, uHTS; AID 493091, 2011; Carboxy-terminal domain RNA polymerase II polypeptide A small phosphatase 1 (Homo …; 0.88% of 340,000 active; Recombinant Scp1, phosphopeptide, malachite green phosphate absorbance; inhibition, % at 20 µM;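 active means inhibition above about 50% at 20 µM, limit read from the data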;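 further: plate controls were DMSO wells with enzyme for no effect and wells lacking enzyme for full effect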
Target sequence (Q9GZU7 76-261 limits assumed): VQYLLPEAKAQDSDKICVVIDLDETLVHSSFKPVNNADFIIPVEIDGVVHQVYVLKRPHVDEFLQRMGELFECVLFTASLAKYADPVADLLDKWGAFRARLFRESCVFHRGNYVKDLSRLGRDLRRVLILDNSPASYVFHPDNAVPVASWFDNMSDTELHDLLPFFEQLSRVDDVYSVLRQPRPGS
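Test system: SCP-1 phosphatase catalytic domain, residues 76-261; measured by: colorimetric phosphate reagent with accelerator and stabiliser, absorbance at 630 nm; timing: enzyme reaction 45 min at room temperature, colour 5 min, stabilisation 30 min; also added: Phosphorylated 17-residue peptide substrate; compound dosing: one concentration, 20 µM, with 1.0% DMSO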
DNMT1 inh – human DNMT1 methyltransferase inhibitors, primary screen, biochemical, molecular beacon, fluorescence, HinP1I cleavage, uHTS | DNA (cytosine-5)-methyltransferase 1 (Homo sapiens), P26358 | inhibition (reported as % activation of signal), % at 10 µM | 0.83% of 360,000 active | AID 588458, 2011; in the data active means inhibition above about 50%
Rpn11 inh – Rpn11 (PSMD14) deubiquitinase inhibitors, primary screen, biochemical, fluorescence polarization, uHTS | 26S proteasome non-ATPase regulatory subunit 14 (Homo sapiens), O00487 | human 26S proteasome, Ub4-pepOG fluorescence polarization; 20S core pre-blocked with epoxomicin | inhibition, % at 20 µM | 0.59% of 360,000 active | AID 588493, 2011;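 active means inhibition at 20 µM, scaled to each plate's controls, above about 33%, limit read from the data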
SUMO1 PPI mod – modulators of SUMO1 protein-protein interactions, primary screen, biochemical, uHTS | Small ubiquitin-related modifier 1 (Homo sapiens), P63165 | SUMO1 binding to a labelled peptide, TR-FRET, 1 h | inhibition, % at 20 µM | 0.33% of 360,000 active | AID 602429, 2012; in the data active means inhibition above about 37%
Target sequence (P63165 whole entry, looked up): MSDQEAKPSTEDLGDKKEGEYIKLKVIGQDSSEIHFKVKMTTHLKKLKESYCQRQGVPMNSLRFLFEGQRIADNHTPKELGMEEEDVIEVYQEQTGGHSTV
STEP block – STEP phosphatase inhibitors, primary screen, biochemical, fluorescence intensity, uHTS; recombinant STEP, OMFP fluorogenic substrate; 0.25% of 360,000 active; AID 588621, 2011; inhibition, % at 20 µM;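 active means inhibition at 20 µM, scaled per plate between control wells, above about 37%, limit read from the data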;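 further: 0% = DMSO with enzyme and substrate and 100% = substrate only without enzyme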
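Material: STEP (striatal-enriched tyrosine phosphatase) enzyme, cell-free | Medium: 50 mM Bis-Tris pH 6.0 with 2.5 mM DTT and 0.005% Tween 20 | Read-out: Percent inhibition scaled to no-enzyme and uninhibited-enzyme controls, plate-pattern corrected | Signal: Fluorescence read at 480 nm ex / 540 nm em | Times: 20 min reaction, room temperature, in the dark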
LMPTP inh – LMPTP phosphatase inhibitors, primary screen, biochemical, fluorescence intensity, uHTS. Low molecular weight phosphotyrosine protein phosphatase (Homo sapiens), P24666. recombinant LMPTP-A, OMFP fluorogenic substrate. inhibition, % at 20 µM. 0.22% of 360,000 active. AID 651560, 2012;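 active means compounds that cut the enzyme signal by at least half of the control window in the single-dose screen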;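 further: plate controls were DMSO wells with enzyme plus substrate for no effect and substrate without enzyme for full effect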
Target sequence (P24666 whole entry, looked up): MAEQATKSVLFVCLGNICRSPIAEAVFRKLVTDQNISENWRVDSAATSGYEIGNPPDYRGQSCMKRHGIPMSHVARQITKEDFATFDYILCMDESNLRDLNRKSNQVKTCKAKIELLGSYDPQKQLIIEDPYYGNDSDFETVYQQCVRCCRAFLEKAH
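Buffer or medium: Bis-Tris pH 6.0, DTT, detergent; Assay system: LMPTP-A enzyme; Quantity: 0.625 nM enzyme; Detection: endpoint fluorescence intensity; Times: 50 min dark incubation at room temperature; Controls: substrate-only low control, DMSO enzyme-plus-substrate high control; Doses: single 20 µM dose; Read-out: percent inhibition versus substrate-only and uninhibited controls; Reagent: 400 µM OMFP.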
Scp-1 conf – Scp-1 phosphatase inhibitors, retest, confirmation, biochemical, colorimetric, single concentration; AID 540281, 2011; shares compounds with Scp-1 inhibitor; 61% of 2,500 active; inhibition, % at 20 µM; recombinant SCP-1 catalytic domain, phosphate release, malachite green absorbance;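 further: plate controls were DMSO with enzyme for no effect and buffer wells lacking enzyme for full effect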
Scp-1 MG ctr – colorimetric readout interference by compounds, confirmation, artefact control for Scp-1 inhibitor project, biochemical, single concentration | shares compounds with Scp-1 inhibitor | Colorimetric interference counterscreen, malachite green absorbance 630 nm | apparent inhibition (interference), % at 20 µM | 2,500 tested, under 10 active | AID 540313, 2011;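 further: compounds added after enzyme reaction finished so only phosphate colour detection is probed; plate controls were DMSO wells with completed Scp-1 reaction for no effect and substrate wells lacking enzyme for full effect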
Scp1 DSF – Scp-1 binding by thermal shift, confirmation, orthogonal assay for Scp-1 inhibitor project, biophysical, differential scanning fluorimetry. shares compounds with Scp-1 inhibitor. Recombinant SCP1, Sypro Orange thermal shift Tm. thermal shift relative to vanadate control, % at 40 µM. 25% of 1,500 active. AID 540329, 2011;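 active means substances whose mean melting-temperature shift, as a percentage of the reference inhibitor's shift, reaches about 5.3%, limit read from the data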;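 further: 0% = Tm of DMSO wells and 100% = Tm with sodium orthovanadate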
Active calls of the source: *; / = no result given.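 How the source made its calls, unless noted: active means inhibition of at least 30% at 20 µM; inactive means the rest.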

SMILES | Scp-1 inhibitor | DNMT1 inh | Rpn11 inh | SUMO1 PPI mod | STEP block | LMPTP inh | Scp-1 conf | Scp-1 MG ctr | Scp1 DSF
O=C(Nc1ccc(S(=O)(=O)Nc2nccs2)cc1)c1nn(-c2ccccc2)ccc1=O | 75* | 43 | 19 | 10 | 7 | 48 | 71* | -16 | 6.8*
CCCCn1c(N)c(N(CCOC)C(=O)c2cc(=O)[nH]c3ccccc23)c(=O)[nH]c1=O | -5 | -3 | 5 | 0 | -4 | -3 | / | / | /
O=C(Nc1ccc(N2CCN(C(=O)c3ccccc3F)CC2)cc1)c1ncn[nH]1 | -3 | 3 | 1 | 7 | 0 | -2 | / | / | /
N=c1c(C(=O)NCc2ccco2)cc2c(=O)n3ccccc3nc2n1CC1CCCO1 (configuration not stated) | 0 | 13 | -17 | -2 | -2 | 17 | / | / | /
CC(Nc1cc(N2CCN(C(=O)C(C)(C)C)CC2)ccc1[N+](=O)[O-])c1ccccc1 (configuration not stated) | 53* | -4 | -5 | -19 | 3 | 6 | -21 | -24 | /
Cc1ccc(NC(=O)CSC2=C(C#N)C(c3ccco3)CC(=O)N2)cc1 (configuration not stated) | -15 | 1 | -5 | 2 | -5 | 1 | / | / | /
CCCNC(=O)C1(C)CCN(C(=O)c2ccc3snnc3c2)C1 (configuration not stated) | / | 6 | 0 | -5 | -1 | -1 | / | / | /
Cc1ccc(S(=O)(=O)N(C)c2ccc(C(=O)NCc3cccnc3)cc2)cc1 | 79* | 1 | -1 | 0 | 0 | 0 | -16 | -16 | /
O=C(c1ncc[nH]1)c1cccs1 | -15 | 1 | 0 | -1 | 1 | -3 | / | / | /
O=C1CC(C(=O)Nc2ccc(O)c(C(=O)O)c2)C(c2ccccc2)O1 (configuration not stated) | 51* | 3 | -6 | 1 | 2 | 0 | 30* | -7 | 3
COc1cccc(CNC(=O)CN(C)S(=O)(=O)c2ccc3c(c2)n(C)c(=O)c(=O)n3C)c1 | -7 | 2 | -1 | 5 | 2 | -1 | -1 | 0 | /
C=CCn1c(SCC(=O)N(CC)c2c(N)n(Cc3ccccc3)c(=O)[nH]c2=O)nnc1-c1ccccc1OC | 2 | 5 | -3 | 3 | -2 | 0 | / | / | /
CC12CCC3c4ccc(OCC(=O)O)cc4CCC3C1CCC2=O (configuration not stated) | 5 | -2 | 1 | -3 | 0 | 0 | / | / | /
COc1ccc(/C=C2\SC(=S)N(CCC(=O)Nc3cccc(C(=O)O)c3)C2=O)cc1 | 61* | -2 | 2 | 0 | 18 | 1 | 53* | -10 | 18*
CCOC(=O)c1sc(NC(=O)CSc2nncs2)c(C(=O)OCC)c1C | 52* | -9 | 4 | 3 | 1 | 0 | -10 | -16 | /
Cc1nc(C(F)(F)F)c(C(=O)N/N=C(\N)c2ccccn2)s1 | -13 | 4 | 12 | -3 | 0 | 0 | / | / | /
C[C@H](CO)N1C[C@H](C)[C@@H](CN(C)Cc2ccc(C(=O)O)cc2)Oc2ccc(NS(C)(=O)=O)cc2C1=O | 9 | 4 | -1 | 3 | -3 | 0 | / | / | /
CCOc1ccc(C(C)(C)C)cc1S(=O)(=O)Nc1ccncc1 | -5 | 0 | -4 | -1 | 2 | -1 | / | / | /

Compound activity deposited in PubChem by Sanford-Burnham Center for Chemical Genomics.
